Assay results as given in paper PMC4467237 (Clinical Pharmacology in Drug Development, 2014).
“Also recorded” adds a separate entry of the source. Read-outs that look alike come from different tables or passages of the source. Marks after values point to notes of the source that are not given here.

Tests used:
[1] = human; cited from earlier work
[2] = Safety assessments; type: in vivo, human
How it was run: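 Healthy adults in a randomized two-sequence crossover with a 14-day washout. Each period gave an oral 400 mg interacting drug or placebo once daily for 18 days, plus a single oral 5 mg test compound on day 5 after a 10-h fast. AEs checked daily, graded mild/moderate/severe and for causality, coded in MedDRA v14.0. Vital signs taken before PK draws. Labs, 12-lead ECG and physical exam at baseline, predose and discharge. Summarized descriptively in dosed subjects with ≥1 postdose assessment.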

[3] = healthy volunteers, cited from earlier work
[4] = test system: CYP3A4; conditions: lenvatinib 0.1–10 µg/mL, human liver microsomes and human recombinant CYPs; ref Eisai data on file; cited from earlier work
[5] = single agent, Phase I and II studies; cited from earlier work
[6] = type: in vivo, human; conditions: for AUC(0-t) / AUC(0-inf) / Tmax / half-life: human, plasma, oral
[7] = cited from earlier work
[8] = 5 mg lenvatinib + ketoconazole 400 mg/day [B], n = 16
[9] = 5 mg lenvatinib + placebo [A], n = 16
[10] = 5 mg, arithmetic mean (SD), 5 mg lenvatinib + placebo [A], n = 16
[11] = 5 mg, geometric mean (%CV), 5 mg lenvatinib + placebo [A], n = 16
[12] = arithmetic mean (SD), 5 mg lenvatinib + ketoconazole 400 mg/day [B], n = 16
[13] = geometric mean (%CV), 5 mg lenvatinib + ketoconazole 400 mg/day [B], n = 16

For `COc1cc2nccc(Oc3ccc(NC(=O)NC4CC4)c(Cl)c3)c2cc1C(N)=O` [Lenvatinib], the “Renal clearance as contributor to oral clearance” value [1] is given as 1–2%, the “Terminal exponential half-life (t½,z)” value [1] is given as ~28 h and the “Subjects reporting treatment-emergent AEs” value ([2]; following ketoconazole with lenvatinib, 18 subjects) is given as 44%. For the same compound, the “Subjects reporting treatment-emergent AEs” value ([2]; following placebo with lenvatinib, 17 subjects) was 59%, the ECG results ([2]; overall, both treatments) was “either normal or considered not clinically significant” and the “Serious TEAEs” value ([2]; overall, both treatments) was “No serious TEAEs were reported”. For the same compound, the “Subjects with treatment-related TEAEs” value ([2]; overall, both treatments) was 22%, the “Subjects reporting treatment-emergent AEs” value ([2]; overall, both treatments, N = 18) was 72% and the Hypertension ([2]; single-dose lenvatinib 5 mg alone or with ketoconazole, healthy subjects) was “not observed”. The Median tmax ([3]; range 1–4 hours) was 2 h, the “Mean t½” value ([3]; range 11–57 hours) was 27.6 h and the “AUC0–∞” value [3] was 1409 ng·h/mL. The “Mean Cmax” value [3] was 144.5 ng/mL, the “Share of CYP3A4 in the CYP-mediated metabolism of lenvatinib” value [4] was > 80% and the Maximum tolerated dose [5] was 25 mg/day. The “CL/F, arithmetic mean (SD)” value [6, 8] was 7.70 (1.49) L/h, the “tlag, arithmetic mean (SD)” value [6, 8] was 0.06 (0.17) ^e h and the “CL/F, arithmetic mean (SD)” value [6, 9] was 8.78 (1.40) L/h. The “tlag, arithmetic mean (SD)” value [6, 9] was 0.16 (0.24) ^b h, the “Increase in Cmax with ketoconazole versus placebo” value ([6]; 5 mg lenvatinib, ketoconazole 400 mg/day) was 19% and the “Percent extrapolation of AUC0–∞” value ([6]; across all subjects) was < 4%. The “Median time at which Cmax was achieved” value ([6]; both treatment conditions (placebo or ketoconazole)) was 3 h, the AUC(0-t) [6, 10] was 571 ng·h/mL and the AUC(0-t) [6, 11] was 564 ng·h/mL. For the same compound, the AUC(0-inf) [6, 10] was 584 ng·h/mL, the AUC(0-inf) [6, 11] was 577 ng·h/mL and the Tmax ([6]; 5 mg, tmax median (range), 5 mg lenvatinib + placebo [A]) was 3 h. The Tmax ([6]; 5 mg, tmax, arithmetic mean (SD), 5 mg lenvatinib + placebo [A], n = 16) was 3.13 h, the half-life ([6]; 5 mg, t½ median (range), 5 mg lenvatinib + placebo [A]) was 29 h and the AUC(0-t) [6, 12] was 661 ng·h/mL. The AUC(0-t) [6, 13] was 647 ng·h/mL, the AUC(0-inf) [6, 12] was 676 ng·h/mL and the AUC(0-inf) [6, 13] was 662 ng·h/mL. The Tmax ([6]; tmax median (range), 5 mg lenvatinib + ketoconazole [B]) was 3 h, the Tmax ([6]; tmax, arithmetic mean (SD), 5 mg lenvatinib + ketoconazole 400 mg/day [B], n = 16) was 2.56 h and the half-life ([6]; t½ median (range), 5 mg lenvatinib + ketoconazole [B]) was 29.2 h. The half-life ([6]; t½, arithmetic mean (SD), 5 mg lenvatinib + ketoconazole 400 mg/day [B], n = 16) was 28.3 h, the “Decrease in apparent mean clearance in the ketoconazole treatment group” value ([6]; versus placebo) was ~12% and the “Difference in tmax, t½ or tlag between the two treatments” value ([6]; visual assessment, ketoconazole versus placebo) was “No changes; also recorded: no difference”.
For `Cc1cn(-c2cc(NC(=O)c3ccc(C)c(Nc4nccc(-c5cccnc5)n4)c3)cc(C(F)(F)F)c2)cn1` [nilotinib], the “Increase in AUC with ketoconazole coadministration” value ([7]; nilotinib) is listed as “more than 200%” and the “Increase in Cmax with ketoconazole coadministration” value ([7]; nilotinib) is listed as 84%.
For `Cc1ccc(NC(=O)c2ccc(CN3CCN(C)CC3)cc2)cc1Nc1nccc(-c2cccnc2)n1` [imatinib], the “Increase in AUC with ketoconazole coadministration” value ([7]; imatinib) is given as 40%.
